Assay: Stability at 120 degC after 1 hr
Format: physicochemical
Conditions: read-out: Stability
Summary of the method: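 Prodrugs at 0.5% in 0.5% HPMC/5% dextrose, pH 6.7, in closed vials, autoclaved at 120 °C for 1 h. After cooling, percent remaining was assessed by reverse-phase HPLC with diode-array and ELSD detection.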

| remaining at 1 h | Structure (SMILES) |
| --- | --- |
| 50% | Cc1cc(-c2cc(OC(=O)c3cccnc3)ccc2Cl)cc2nnc(Nc3ccc(OCCN4CCCC4)cc3)nc12 |
| < 20% | CC(=O)Oc1ccc(Cl)c(-c2cc(C)c3nc(Nc4ccc(OCCN5CCCC5)cc4)nnc3c2)c1 |
| 50% | Cc1cc(-c2cc(OC(=O)C(C)C)ccc2Cl)cc2nnc(Nc3ccc(OCCN4CCCC4)cc3)nc12 |
| < 20% | Cc1cc(-c2cc(OC(=O)CN)ccc2Cl)cc2nnc(Nc3ccc(OCCN4CCCC4)cc3)nc12 |

— ChEMBL document CHEMBL1144020, “Development of prodrug 4-chloro-3-(5-methyl-3-{[4-(2-pyrrolidin-1-ylethoxy)phenyl]amino}-1,2,4-benzotriazin-7-yl)phenyl benzoate (TG100801): a topically administered therapeutic candidate in clinical trials for the treatment of age-related macular degeneration” (J Med Chem, 2008)
